Experimental data published in ChEMBL document CHEMBL3616382, “Catechols and 3-hydroxypyridones as inhibitors of the DNA repair complex ERCC1-XPF” (Bioorg Med Chem Lett, 2015).

Legend:
[1] = target: T1, DNA excision repair protein ERCC-1/DNA repair endonuclease XPF (Homo sapiens, UniProt P07992+Q92889); test: Inhibition of ERCC1-XPF (unknown origin) by high-throughput fluorescence based in-vitro endonuclease assay; format: protein-complex assay
T1 sequence (P07992 whole entry): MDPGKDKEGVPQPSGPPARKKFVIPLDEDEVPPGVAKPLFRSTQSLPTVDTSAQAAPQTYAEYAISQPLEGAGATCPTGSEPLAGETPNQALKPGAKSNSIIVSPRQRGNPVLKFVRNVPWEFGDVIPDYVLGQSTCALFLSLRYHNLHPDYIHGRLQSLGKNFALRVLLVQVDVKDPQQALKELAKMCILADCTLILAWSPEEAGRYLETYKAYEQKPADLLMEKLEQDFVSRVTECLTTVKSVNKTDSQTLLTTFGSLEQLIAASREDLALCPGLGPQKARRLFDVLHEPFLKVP
T1 sequence (Q92889 whole entry): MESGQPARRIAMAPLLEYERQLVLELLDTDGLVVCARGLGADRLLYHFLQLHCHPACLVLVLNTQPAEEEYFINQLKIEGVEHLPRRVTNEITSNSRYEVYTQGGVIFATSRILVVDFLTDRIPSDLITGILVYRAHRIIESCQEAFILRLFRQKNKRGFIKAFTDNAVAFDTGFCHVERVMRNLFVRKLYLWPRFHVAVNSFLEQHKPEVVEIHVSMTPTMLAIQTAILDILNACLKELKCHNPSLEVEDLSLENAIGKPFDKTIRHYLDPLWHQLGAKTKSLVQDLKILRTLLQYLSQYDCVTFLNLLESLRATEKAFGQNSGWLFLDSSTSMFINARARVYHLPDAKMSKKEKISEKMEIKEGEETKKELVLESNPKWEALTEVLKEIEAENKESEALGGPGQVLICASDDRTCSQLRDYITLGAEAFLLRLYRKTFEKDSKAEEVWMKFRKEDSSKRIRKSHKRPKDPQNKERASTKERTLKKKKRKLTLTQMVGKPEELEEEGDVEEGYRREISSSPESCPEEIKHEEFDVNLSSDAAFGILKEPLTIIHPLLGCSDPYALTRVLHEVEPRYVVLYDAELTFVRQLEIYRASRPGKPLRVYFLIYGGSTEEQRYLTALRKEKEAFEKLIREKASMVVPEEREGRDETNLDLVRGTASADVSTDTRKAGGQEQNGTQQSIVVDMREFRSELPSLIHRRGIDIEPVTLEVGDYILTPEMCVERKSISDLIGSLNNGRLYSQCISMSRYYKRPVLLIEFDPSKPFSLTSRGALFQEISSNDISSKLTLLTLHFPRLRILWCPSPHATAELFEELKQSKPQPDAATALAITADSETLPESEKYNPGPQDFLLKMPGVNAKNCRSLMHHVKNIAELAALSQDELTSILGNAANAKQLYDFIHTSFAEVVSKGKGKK

[2] = target: Flap endonuclease 1 (Homo sapiens, UniProt P39748); test: Inhibition of FEN1 (unknown origin)
[3] = target: T2, Deoxyribonuclease-1 (Homo sapiens, UniProt P24855); test: Inhibition of DNAse1 (unknown origin)
T2 sequence (P24855 whole entry): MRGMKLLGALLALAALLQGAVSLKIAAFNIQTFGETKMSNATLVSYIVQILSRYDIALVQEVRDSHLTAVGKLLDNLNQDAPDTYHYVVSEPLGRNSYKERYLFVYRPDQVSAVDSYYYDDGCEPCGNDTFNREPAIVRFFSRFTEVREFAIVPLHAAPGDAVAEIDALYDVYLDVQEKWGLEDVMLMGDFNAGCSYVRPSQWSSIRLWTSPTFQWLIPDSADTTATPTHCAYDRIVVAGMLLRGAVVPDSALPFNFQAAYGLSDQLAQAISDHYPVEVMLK

[4] = Lipophilicity, log D of the compound; format: physicochemical; conditions: octanol/water
[5] = test system: HepG2; test: Cytotoxicity against human HepG2 cells; format: cell-based
How it was run: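 Hep-G2 cells exposed to compound at concentrations up to 10 μM; toxicity assessed.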

[6] = Half life in mouse liver microsomes; format: ADME
[7] = Half life in human liver microsomes; format: ADME
[8] = Apparent permeability by PAMPA method; format: physicochemical
[9] = target: T1, DNA excision repair protein ERCC-1/DNA repair endonuclease XPF; test: Binding affinity to ERCC1-XPF (unknown origin) by SPR assay; format: protein-complex assay
[10] = target: T1, DNA excision repair protein ERCC-1/DNA repair endonuclease XPF; test: Inhibition of ERCC1-XPF in human A375 cells assessed as reduction in direct nucleotide excision repair of UV-damaged pEGFP plasmid incubated for 234 hrs by recombinant GFP reporter assay; format: cell-based, A-375; conditions: in the assay text read “24 hrs” for “234 hrs”
How it was run: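 A375 cells co-transfected with UV-damaged or undamaged pEGFP plus pGL3 luciferase plasmid, treated with compound up to 60 μM for 24 h. GFP/luciferase ratio for damaged plasmid divided by that for undamaged, then normalized to no-compound controls to give % NER activity (DNA Repair Index); IC50 from plot against concentration.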

[11] = test system: A-375; test: Cytotoxicity against human A375 cells assessed as reduction in cell number at 4.89 uM incubated for 5 days; format: cell-based; conditions: a-375, 120 h, 4.96 µM, in the assay text read “4.96 uM” for “4.89 uM”
How it was run: (§1)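 A375 melanoma cells treated with compound alone over 0.6–10 μM for 5 days; cell count determined by high-content imaging. Data from 4 separate experiments, error bars SD.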

[12] = test system: A-375; test: Cytotoxicity against human A375 cells assessed as reduction in cell number at 10 uM incubated for 5 days; format: cell-based; conditions: a-375, 120 h; how it was run: as §1
[13] = target: T3, DNA excision repair protein ERCC-1/DNA repair endonuclease XPF (Homo sapiens) (UniProt P07992+Q92889); test: Inhibition of ERCC1-XPF in human A375 cells assessed as induction of delay in DNA repair by measuring cumulative frequency of cells at 10 uM pre-incubated for 1 hr before 5 uM cisplatin exposure for 1 hr and measured after 6 hrs by […] based gammaH2AX foci assay (reference value: 45.43%); format: cell-based; set-up: scale not given: the % may be the effect or the level left; conditions: A-375
How it was run: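 A375 cells pretreated with compound (10 μM) for 1 h, then 5 μM cisplatin for 1 h to induce damage, with continued compound exposure for 6 h. γH2AX foci per cell quantified by immunofluorescence with specific antibody and high-content imaging; cumulative Gaussian fit of foci distribution. 2 representative experiments, triplicates each, error bars SEM.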

[14] = target: T3, DNA excision repair protein ERCC-1/DNA repair endonuclease XPF (Homo sapiens); conditions: A-375, 0.624 uM
[15] = target: T3, DNA excision repair protein ERCC-1/DNA repair endonuclease XPF (Homo sapiens); conditions: A-375, 1.28 uM
[16] = target: T3, DNA excision repair protein ERCC-1/DNA repair endonuclease XPF (Homo sapiens); conditions: A-375, 2.48 uM
[17] = target: T3, DNA excision repair protein ERCC-1/DNA repair endonuclease XPF (Homo sapiens); conditions: A-375, 4.96 uM
[18] = target: T3, DNA excision repair protein ERCC-1/DNA repair endonuclease XPF (Homo sapiens); conditions: A-375, 10 uM

Flap endonuclease 1, sequence (P39748 whole entry): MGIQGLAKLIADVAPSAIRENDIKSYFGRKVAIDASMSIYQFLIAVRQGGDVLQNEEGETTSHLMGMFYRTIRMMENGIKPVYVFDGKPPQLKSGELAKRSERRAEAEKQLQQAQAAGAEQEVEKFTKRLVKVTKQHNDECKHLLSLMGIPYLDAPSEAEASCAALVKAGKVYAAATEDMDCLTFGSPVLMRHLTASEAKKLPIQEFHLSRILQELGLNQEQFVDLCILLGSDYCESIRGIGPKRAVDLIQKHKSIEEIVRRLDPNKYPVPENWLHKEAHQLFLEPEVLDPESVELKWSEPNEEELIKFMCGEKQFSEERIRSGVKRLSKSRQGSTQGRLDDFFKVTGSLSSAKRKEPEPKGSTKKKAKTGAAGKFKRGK

Compound | IC50 [1] | IC50 [2] | IC50 [3] | also measured
O=C(NCc1ccc(O)c(O)c1)Nc1ccc(Cl)cc1 | 4.8 µM | > 100 µM | > 100 µM | –
CC(C)C(=O)NCc1ccc(O)c(O)c1 | 24 µM | – | – | –
O=C(CNc1ccccc1)NCCc1ccc(O)c(O)c1 | 15.2 µM | > 100 µM | > 100 µM | –
O=C(Cc1cccnc1)NCc1ccc(O)c(O)c1 | 25.6 µM | – | – | –
O=C(Cc1ccc(Cl)cc1Cl)NCc1cc(O)c(O)cc1F | 1.1 µM | > 100 µM | > 100 µM | –
O=C(Cc1ccccc1Cl)NCc1ccc(O)c(O)c1 | 0.8 µM | > 100 µM | > 100 µM | –
O=C(NCc1ccc(O)c(O)c1)C1(c2ccccc2)CCCCC1 | 1.6 µM | > 100 µM | – | –
O=C(CNc1ccccc1)NCc1ccc(O)c(O)c1 | 0.9 µM | > 100 µM | > 100 µM | –
O=C(Cc1ccc(Cl)cc1)NCc1ccc(O)c(O)c1 | 1 µM | > 100 µM | > 100 µM | –
CC(=O)Nc1ccc(-c2c[nH]c(=O)c(O)c2)cc1 | 13.5 µM | > 100 µM | > 100 µM | –
O=C(CC1CCCCC1)NCc1ccc(O)c(O)c1 | 1.4 µM | > 100 µM | > 100 µM | –
CN(Cc1ccc(O)c(O)c1)C(=O)Cc1ccc(Cl)cc1Cl | 0.8 µM | > 100 µM | > 100 µM | –
O=C1N(Cc2ccc(Cl)cc2)CCN1Cc1ccc(O)c(O)c1 | 4.1 µM | > 100 µM | > 100 µM | –
O=c1[nH]cc(-c2cccc(-n3cccn3)c2)cc1O | 5.2 µM | > 100 µM | > 100 µM | –
O=C(Cc1ccc(Cl)cc1Cl)NCc1ccc(O)c(O)c1Cl | 1.6 µM | > 100 µM | > 100 µM | –
O=C(CNc1ccccc1)N/N=C/c1ccc(O)c(O)c1 | 2 µM | > 100 µM | > 100 µM | –
Cn1cc(-c2ccc(F)cc2)cc(O)c1=O | > 100 µM | – | – | –
O=c1[nH]cc(-c2ccc(F)cc2)cc1O | 8.7 µM | > 100 µM | > 100 µM | logD [4]: 2; Activity [5]: > 10 µM; half-life [6]: > 400 min; half-life [7]: > 400 min; Papp [8]: 4.4 ×10⁻⁶ cm/s; Kd [9]: 3.5 µM
COc1ccc(CC(=O)NCc2ccc(O)c(O)c2)cc1 | 2.6 µM | – | – | –
Oc1ccc(-c2nc(Cc3ccc(Cl)cc3)no2)cc1O | 7.8 µM | > 100 µM | > 100 µM | –
N#Cc1cccc(CC(=O)NCc2ccc(O)c(O)c2)c1 | 4 µM | – | – | –
O=C(Cc1ccc(O)c(O)c1)NCc1ccc(Cl)cc1Cl | 0.74 µM | > 100 µM | > 100 µM | –

Compound | IC50 [1] | IC50 [2] | IC50 [3] | also measured
Cn1ncc2ccc(-c3c[nH]c(=O)c(O)c3)cc21 | 14.6 µM | > 100 µM | > 100 µM | –
O=C(Cc1ccccc1)NCc1ccc(O)c(O)c1 | 13.3 µM | > 100 µM | > 100 µM | –
CC(=O)N1CCN(CC(=O)NCc2ccc(O)c(O)c2)CC1 | > 100 µM | – | > 100 µM | –
O=C(COc1ccccc1)NCc1ccc(O)c(O)c1 | 12.1 µM | > 100 µM | > 100 µM | –
O=C(Cc1ccc(Cl)cc1Cl)NCc1ccc(O)c(O)c1 | 0.63 µM | > 100 µM | > 100 µM | logD [4]: 2.7; Activity [5]: > 10 µM; half-life [6]: 23 min; half-life [7]: 28 min; Papp [8]: 3.9 ×10⁻⁶ cm/s; Kd [9]: 30 µM; IC50 [10]: 15.6 µM; Activity [11]: Toxic; Activity [12]: Toxic; Activity [13]: 50.2%; PF50 [14]: 1.08; PF50 [15]: 1.15; PF50 [16]: 1.51; PF50 [17]: 1.68; PF50 [18]: 2.03
O=c1[nH]c(-c2ccc(F)cc2)ccc1O | 55.2 µM | – | – | –
O=c1[nH]cc(Br)cc1O | 24 µM | – | – | –
Oc1ccc(Cc2nc(-c3ccc(Cl)cc3)no2)cc1O | 12.2 µM | > 100 µM | > 100 µM | –
O=C(Cc1ccc(Cl)cc1Cl)N1CCc2cc(O)c(O)cc2C1 | 1 µM | > 100 µM | > 100 µM | –
O=C(NCc1ccc(O)c(O)c1)c1ccccc1 | 24.5 µM | > 100 µM | > 100 µM | –
O=C(Cc1ccc(Cl)cc1Cl)NCc1c[nH]c(=O)c(O)c1 | 100 µM | – | – | –
O=C(CCc1ccccc1)NCc1ccc(O)c(O)c1 | 7.3 µM | > 100 µM | > 100 µM | –
O=c1[nH]ccc(-c2ccc(F)cc2)c1O | > 100 µM | – | – | –
O=c1[nH]cc(-c2ccc(F)c(Cl)c2)cc1O | 13.1 µM | > 100 µM | > 100 µM | –
O=C(NCc1ccc(O)c(O)c1)C1CCCC1 | 24.6 µM | > 100 µM | > 100 µM | –
O=S(=O)(Cc1ccc(Cl)cc1Cl)NCc1ccc(O)c(O)c1 | 2.9 µM | > 100 µM | > 100 µM | –
O=C(Cc1ccc(N2CCOCC2)cc1)NCc1ccc(O)c(O)c1 | 7.9 µM | > 100 µM | > 100 µM | –
O=C(CNc1ccccc1)Nc1ccc(O)c(O)c1 | 1.6 µM | > 100 µM | > 100 µM | –
CC(C(=O)NCc1ccc(O)c(O)c1)c1ccccc1 (centres undefined) | 1.8 µM | > 100 µM | – | –
O=C(NCc1ccc(O)c(O)c1)C1CCN(Cc2ccc(F)cc2)CC1 | 5.8 µM | > 100 µM | > 100 µM | –
Cc1cccc(NCC(=O)N/N=C/c2cc(Br)c(O)c(O)c2Br)c1 | 33 µM | > 100 µM | > 100 µM | –
